Holding throughout (format): functional
Assay [1] deals with DLD-1. Kind of assay: Cytotoxicity against human DLD1 cells assessed as cell viability at 20 uM after 3 days by colorimetric MTT assay. The conditions noted are these: DLD-1, 72 h, read-out: Activity. In outline:
(§1)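 A549 and DLD-1 cells from ATCC, grown as recommended, were seeded at 5000 cells/well the day before dosing. They were exposed for 3 days in medium with 5% FBS to compound diluted from 20 mM DMSO stocks (final up to 20 µM, 0.1% v/v DMSO). Cells then received 0.5 mg/mL MTT for 4 h, formazan was dissolved in 10% SDS/10 mM HCl, and A595 was read. Viability is % of 0.1% DMSO control; two experiments, triplicate points.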
Background: Tetrazolium dyes change colour on reduction, which living cells bring about.

Assay [2] relates to A549. In words: Cytotoxicity against human A549 cells assessed as cell viability at 20 uM after 3 days by colorimetric MTT assay. The settings on record: A549, 72 h, read-out: Activity. In outline:
as §1

The test system of assay [3] is MV4-11. In words: Cytotoxicity against human MV4-11 cells assessed as cell viability at 1 uM after 3 days by colorimetric MTT assay. The settings on record: MV4-11, 72 h, read-out: Activity. In short, it runs like this:
(§2)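 MV4-11 leukemia cells from ATCC, grown as recommended, were plated at 40,000 cells/well immediately before treatment. They were cultured 3 days in 5% FBS medium with compound from 20 mM DMSO stocks diluted in RPMI (final ≤20 µM, 0.1% v/v DMSO). MTT (0.5 mg/mL, 4 h) was followed by SDS/HCl solubilization and absorbance at 595 nm. Percent viability is relative to DMSO-treated controls; run twice in triplicate.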

In assay [4] the test system is DLD-1. Kind of assay: Cytotoxicity against human DLD1 cells assessed as cell viability at 1 uM after 3 days by colorimetric MTT assay. The conditions noted are these: DLD-1, 72 h, read-out: Activity. In outline: as §1
The test system of assay [5] is MV4-11. In words: Cytotoxicity against human MV4-11 cells assessed as cell viability at 20 uM after 3 days by colorimetric MTT assay. The settings on record: MV4-11, 72 h, read-out: Activity. In short, it runs like this: as §2
Assay [6] has as its system A549. Kind of assay: Cytotoxicity against human A549 cells assessed as cell viability at 1 uM after 3 days by colorimetric MTT assay. The conditions noted are these: A549, 72 h, read-out: Activity. In short, it runs like this:
as §1

The test system of assay [7] is MV4-11. Kind of assay: Cytotoxicity against human MV4-11 cells assessed as cell viability at 10 uM after 3 days by colorimetric MTT assay. The conditions noted are these: MV4-11, 72 h, read-out: Activity. In short, it runs like this: as §2
The subject of assay [8] is DLD-1. Kind of assay: Cytotoxicity against human DLD1 cells assessed as cell viability at 10 uM after 3 days by colorimetric MTT assay. The settings on record: DLD-1, 72 h, read-out: Activity. In outline: as §1
For assay [9], the system named is A549. Kind of assay: Cytotoxicity against human A549 cells assessed as cell viability at 10 uM after 3 days by colorimetric MTT assay. The conditions noted are these: A549, 72 h, read-out: Activity. In outline: as §1

The record followed here is ChEMBL document CHEMBL1828548, “Synthesis and pharmacological evaluations of novel 2H-benzo[b][1,4]oxazin-3(4H)-one derivatives as a new class of anti-cancer agents” (2011).

On to `O=C1COc2ccc(-c3[nH]c(-c4ccccc4)nc3-c3ccccc3)cc2N1`, for which the viability at 20 µM with DLD-1 [1] was 47.3%; with A549 [2] it was 58.5%; in the assay on MV4-11 [5] it was 7.6%. The viability at 1 µM in the assay on MV4-11 [3] was 105%; in the assay with DLD-1 [4] it was 98.2%; in the assay with A549 [6], 95.6%.
As to `O=C1COc2ccc(-c3[nH]c(-c4ccc(Cl)cc4Cl)nc3-c3ccccc3)cc2N1`, the viability at 20 µM in the assay on DLD-1 [1] is 61.9%; in the assay on A549 [2], 68.3%; in the assay with MV4-11 [5], 41.1%. The viability at 1 µM with MV4-11 [3] turned out to be 109%; in the assay with DLD-1 [4], 97.8%; in the assay with A549 [6] it was 97.4%.
`O=C1COc2ccc(-c3[nH]c(-c4ccc(F)cc4)nc3-c3ccccc3)cc2N1`: the viability at 20 µM with DLD-1 [1] was 29.5%; in the assay with A549 [2], 37.5%; in the assay with MV4-11 [5] it was 1.1%. For the same molecule, the viability at 1 µM in the assay with MV4-11 [3] came to 108%; in the assay on DLD-1 [4], 94.8%; with A549 [6], 97.1%.
For the molecule `COc1ccc(-c2nc(-c3ccccc3)c(-c3ccc4c(c3)NC(=O)CO4)[nH]2)cc1`, the viability at 20 µM in the assay on DLD-1 [1] amounted to 19.1%; in the assay on A549 [2] it was 38.1%; in the assay on MV4-11 [5], 1.2%. For the same molecule, the viability at 1 µM stood at 108% in the assay with MV4-11 [3], 96% in the assay with DLD-1 [4] and 101% in the assay with A549 [6].
Take `O=C1COc2ccc(-c3[nH]c(-c4c[nH]c5ncccc45)nc3-c3ccccc3)cc2N1`: the viability at 20 µM stood at 53.5% in the assay with DLD-1 [1], 86.8% in the assay with A549 [2] and 8.9% in the assay on MV4-11 [5]. In addition, the figures for the viability at 1 µM in the assay on MV4-11 [3], in the assay with DLD-1 [4] and in the assay on A549 [6] were 111%, 97.7% and 100%, respectively.
As for `O=C1COc2ccc(-c3[nH]c(-c4ccc(C(F)(F)F)cc4)nc3-c3ccccc3)cc2N1`, the viability at 20 µM in the assay on DLD-1 [1] was determined as 12.1%; with A549 [2] it was 21.7%; in the assay with MV4-11 [5], 0.6%. Besides, the figures for the viability at 1 µM with MV4-11 [3], in the assay on DLD-1 [4] and in the assay with A549 [6] were 111%, 95% and 103%, respectively.
Take `O=C1COc2ccc(-c3nn(-c4ccccc4)cc3-c3ccccc3)cc2N1`: the viability at 20 µM worked out at 47.7% in the assay on DLD-1 [1], 59.7% in the assay with A549 [2] and 97.9% in the assay with MV4-11 [5]. In addition, the viability at 1 µM with MV4-11 [3] is 117%; in the assay with DLD-1 [4] it was 77%; in the assay on A549 [6] it was 92.2%.
For the molecule `Cc1ccccc1-n1cc(-c2ccccc2)c(-c2ccc3c(c2)NC(=O)CO3)n1`, the viability at 20 µM in the assay with DLD-1 [1] came to 62.9%; with A549 [2], 85.3%; with MV4-11 [5] it was 54.2%. The viability at 1 µM was 99.4% with MV4-11 [3], 92.2% with DLD-1 [4] and 94.8% in the assay with A549 [6].
`O=C1COc2ccc(-c3nn(-c4ccc(Br)cc4)cc3-c3ccccc3)cc2N1`: the viability at 20 µM in the assay with DLD-1 [1] worked out at 54.2%; with A549 [2], 58.8%; in the assay with MV4-11 [5] it was 91.5%. For the same molecule, the results for the viability at 1 µM in the assay with MV4-11 [3], in the assay with DLD-1 [4] and with A549 [6] were 108%, 66.4% and 81.5%, respectively.
Consider `O=C1COc2ccc(-c3nn(-c4ccc(Cl)cc4)cc3-c3ccccc3)cc2N1`, for which the viability at 20 µM in the assay with DLD-1 [1] is 47.1%; in the assay with A549 [2] it was 52.4%; in the assay with MV4-11 [5], 91.9%. For the same molecule, the viability at 1 µM with MV4-11 [3] worked out at 108%; in the assay on DLD-1 [4], 61.9%; with A549 [6], 84.4%.
Turning to `O=C1COc2ccc(-c3nn(-c4ccc(F)cc4)cc3-c3ccccc3)cc2N1`, the results for the viability at 20 µM in the assay on DLD-1 [1], with A549 [2] and in the assay with MV4-11 [5] were 45.2%, 56.4% and 92.6%, respectively. In addition, the viability at 1 µM was 107% with MV4-11 [3], 64.4% with DLD-1 [4] and 78.2% in the assay with A549 [6].
For the molecule `O=C1COc2ccc(-c3nn(-c4cc(Cl)cc(Cl)c4)cc3-c3ccccc3)cc2N1`, the viability at 20 µM with DLD-1 [1] came to 52.2%; with A549 [2] it was 70.2%; in the assay with MV4-11 [5], 50.5%. For the same molecule, the viability at 1 µM in the assay with MV4-11 [3] is 105%; in the assay on DLD-1 [4] it was 90.3%; in the assay with A549 [6], 93.1%.
In the case of `COc1ccc(-n2cc(-c3ccccc3)c(-c3ccc4c(c3)NC(=O)CO4)n2)cc1`, the figures for the viability at 20 µM in the assay with DLD-1 [1], in the assay with A549 [2] and with MV4-11 [5] were 35.6%, 42.6% and 59.9%, respectively. In addition, the viability at 1 µM was determined as 106% with MV4-11 [3], 92.2% with DLD-1 [4] and 95.6% with A549 [6].
`C#Cc1cccc(Nc2ncnc3cc(OCCOC)c(OCCOC)cc23)c1` [ERLOTINIB]: the viability at 10 µM in the assay with MV4-11 [7] worked out at 16.8%; in the assay with DLD-1 [8], 55.4%; in the assay on A549 [9] it was 68.5%. Further, the viability at 1 µM in the assay on MV4-11 [3] is 98.3%; in the assay with DLD-1 [4], 85.7%; in the assay on A549 [6], 83%.
For `COc1cc2ncnc(Nc3ccc(F)c(Cl)c3)c2cc1OCCCN1CCOCC1` [GEFITINIB], the viability at 10 µM in the assay on MV4-11 [7] stood at 7%; in the assay on DLD-1 [8] it was 65.7%; in the assay on A549 [9], 61.5%. For the same molecule, the viability at 1 µM in the assay with MV4-11 [3] stood at 92.4%; in the assay with DLD-1 [4], 87%; in the assay on A549 [6] it was 84.4%.
As to `Cc1ccc(NC(=O)c2ccc(CN3CCN(C)CC3)cc2)cc1Nc1nccc(-c2cccnc2)n1` [IMATINIB], the viability at 10 µM with MV4-11 [7] is 82%; with DLD-1 [8] it was 91.5%; in the assay with A549 [9] it was 98.6%. Moreover, the viability at 1 µM was 105% with MV4-11 [3], 89.9% in the assay on DLD-1 [4] and 108% in the assay on A549 [6].
Turning to `CNC(=O)c1cc(Oc2ccc(NC(=O)Nc3ccc(Cl)c(C(F)(F)F)c3)cc2)ccn1` [SORAFENIB], the viability at 10 µM amounted to 0.7% in the assay on MV4-11 [7], 28% in the assay on DLD-1 [8] and 28.6% in the assay with A549 [9]. In addition, the viability at 1 µM in the assay with MV4-11 [3] worked out at 1.6%; in the assay with DLD-1 [4], 93.4%; with A549 [6], 103%.
Turning to `CCN(CC)CCNC(=O)c1c(C)[nH]c(/C=C2\C(=O)Nc3ccc(F)cc32)c1C` [SUNITINIB], the viability at 10 µM in the assay with MV4-11 [7] is 0.5%; in the assay on DLD-1 [8] it was 52.7%; in the assay with A549 [9], 37.4%. Besides, the viability at 1 µM with MV4-11 [3] was 1.4%; in the assay with DLD-1 [4] it was 92.9%; in the assay on A549 [6], 102%.
As to `COc1cc2/c(=N/c3ccc(Br)cc3F)nc[nH]c2cc1OCC1CCN(C)CC1` [VANDETANIB], the viability at 10 µM stood at 1.6% in the assay on MV4-11 [7], 37.9% in the assay with DLD-1 [8] and 41.7% in the assay on A549 [9]. The viability at 1 µM with MV4-11 [3] was 84.1%; in the assay with DLD-1 [4], 88.6%; in the assay on A549 [6], 88.7%.
